# Screening data (PubChem BioAssay)
# Compounds with a hit are over-represented: about 6.4% of the library has one in this group of screens.
# PLK1 kinase inh – human PLK1 kinase inhibitors, primary screen, biochemical, TR-FRET; Serine/threonine-protein kinase PLK1 (Homo sapiens), P53350; recombinant PLK1 kinase, TR-FRET peptide phosphorylation; AID 619, 2007; inhibition, % at 10 µM; hit rate 0.53% among 97,000;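 active means inhibition of 50% or more in the single-concentration screen; inactive means inhibition below 50%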
# Rev-RRE block – HIV-1 Rev-RRE binding inhibitors, primary screen, biochemical, FRET, protein-RNA interaction; P05866; Rev peptide-RRE RNA binding; inhibition, % at 8 µM; hit rate 0.79% among 97,000; AID 704, 2007;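 active means inhibition above the screen-wide mean plus 3 SD, cut at about 35% in these data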
# Target sequence (P05866 whole entry, looked up): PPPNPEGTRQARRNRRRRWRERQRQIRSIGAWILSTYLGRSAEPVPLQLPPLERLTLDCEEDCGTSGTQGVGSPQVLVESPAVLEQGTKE
#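 Test system: Cy5-tagged RRE RNA duplex with fluorescein-tagged Rev peptide | Read-out: % inhibition of FRET ratio versus controls | Probe or stimulus: Labelled Rev peptide | Incubation: 5 min RNA-compound premix plus 15 min binding step, 25 °C | Technique: FRET fluorescence readout | Benchmarks: DMSO low control, neomycin B high control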
# PostGolgi ctrl – growth inhibition of yeast control strain, primary screen, counter-screen for post-Golgi transport modulator project | efflux-deficient yeast background strain, growth absorbance A615, 16 h | hit rate 5% among 98,000 | inhibition, % at 10 µM
# PostGolgi yeast – phenotypic screen on post-Golgi transport, primary screen | hit rate 0.9% among 98,000 | AID 739, 2007 | inhibition, % at 10 µM | post-Golgi transport phenotypic cell assay;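 further: yeast cells grown in 1536-well plates; yeast grown about 18 h at 30C before absorbance read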
# PLK1 PBD inh – Plk1 polo box domain binding inhibitors, primary screen, biochemical, fluorescence polarization; Serine/threonine-protein kinase PLK1 (Homo sapiens), P53350; Plk1 PBD phosphopeptide binding; inhibition, %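 (tested at about 20 µM)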; hit rate 0.13% among 97,000; AID 693, 2007; in the data active means inhibition above about 34%, passing the limit was not always enough
# EphB4 antag – EphB4-ephrin-B2 interaction antagonists, primary screen, biochemical, TNYL-RAW peptide probe, fluorescence polarization | Ephrin type-B receptor 4 (Homo sapiens), P54760 | EphB4 LBD / TNYL-RAW-Alexa532 peptide | inhibition, % at 7 µM | hit rate 0.15% among 97,000 | AID 720, 2007;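 active means inhibition above the screen-wide mean inhibition plus 3 SD, cut at about 15% in these data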
# Numbers stand for hits; 0 = inactive; - = no result given; [ ] = dose if it differs, or a comment. Unless noted, no stated cut-off is given here; in the data, active means inhibition above about 30%; inactive means the rest.
SMILES,PLK1 kinase inh,Rev-RRE block,PostGolgi ctrl,PostGolgi yeast,PLK1 PBD inh,EphB4 antag
O=C(CSc1ncnc2scc(-c3ccc(Cl)cc3)c12)NCc1ccc2c(c1)OCO2,0,0,-,-,0,0
COc1cc(C2C(C#N)=C(N)OC3=C2C(=O)CC(C)(C)C3)c([N+](=O)[O-])cc1OC (centres undefined),0,48.9,0,0,0,0
COC(=O)Cn1c(CCS(=O)(=O)c2ccc(C)cc2)nc2ccccc21,0,0,0,0,0,0
Cc1ccc(S(=O)(=O)Cn2nnnc2C(CC(C)C)N2CCN(c3ccccc3)CC2)cc1 (centres undefined),0,0,-,-,0,0
COc1ccc(C2C(C#N)=C3NC(=O)c4c(sc5c4CCCCC5)N3C3=C2C(=O)CC(C)(C)C3)cc1 (centres undefined),0,0,36,0,0,0
CCN(CC)c1ccc(-c2nc3cnccc3n2C)cc1,-,-,0,37.6,-,-
O=S(=O)(CC(CN1CCCC1)N1CCCC1)c1ccc2ccccc2c1 (centres undefined),0,0,-,-,0,0
O=C(O)CCC(=O)N1CCc2cc(S(=O)(=O)N3CC=C(c4ccccc4)CC3)ccc21,0,0,0,0,0,0
O=C(C1CCN(S(=O)(=O)c2ccc(Br)s2)CC1)N1CCc2ccccc21,0,0,52,0,0,0
Cc1ccc(OC(=O)c2oc3ccc(F)cc3c2C)c(C)c1,0,0,0,0,0,0
Cc1ccc(NC(=S)c2nc3ccccc3[nH]2)cc1,0,0,51,0,0,0
Cc1nc(SCC(=O)Nc2cccc(Cl)c2)n[nH]1,0,0,44,0,0,0
O=C(OCc1ccc2c(c1)OCO2)c1cccc(S(=O)(=O)N2CCCCC2)c1,0,0,38.0,0,0,0
O=C(C1CCCN(S(=O)(=O)c2ccccc2)C1)N1CCCc2ccccc21 (centres undefined),0,0,36,0,0,0
COc1ccc(-c2cc(OC)c3c(C)oc(C)c3c(=O)c2)cc1OC,0,0,0,0,0,0
O=C(Cc1cccs1)N(Cc1cccs1)C1(C(=O)NC2CCCCC2)CCCCC1,0,0,30.9,0,0,0
COc1cc2c(cc1OC)C(c1ccc(-c3cc(Cl)ccc3Cl)o1)=NCC2,0,0,52,0,0,0
COc1ccc(Cl)cc1C(=O)CSc1nc(N)cc(N)n1,0,0,0,0,0,0
Cc1nn(-c2ccc(Cl)c(Cl)c2)c(=O)c2ccccc12,0,0,49,0,0,0
COc1ccccc1Nc1nc(N)nc(-c2oc3ccccc3c2C)n1,0,0,0,0,0,0
O=S(=O)(c1ccc(F)c(F)c1)N1CCN(Cc2ccc3c(c2)OCO3)CC1,0,0,0,0,0,0
O=C(Nc1ccc(Cl)c(Cl)c1)OCCNC(=O)c1cccc(Cl)c1,0,0,0,0,0,0
Cc1ccc(S(=O)(=O)NC(=O)COc2ccccc2C(N)=O)cc1,0,0,0,0,0,0
Cc1nnc(Nc2ccccn2)c2ccccc12,-,-,65.0,0,-,-
Cc1ccc(-n2nnnc2SCC(=O)Nc2cccc(NC(=O)c3ccco3)c2)cc1C,0,0,38,0,0,0
SMILES,PLK1 kinase inh,Rev-RRE block,PostGolgi ctrl,PostGolgi yeast,PLK1 PBD inh,EphB4 antag
CCCc1ccc(Oc2c(-c3ccc(O)c(C)c3O)n[nH]c2C)cc1,-,-,65,80,-,-
Cc1c(Cc2ccccc2)sc(N)c1C(N)=O,0,0,38,0,0,0
Cc1ccc(S(=O)(=O)N2Cc3ccccc3CC2C(=O)Nn2cnnc2)cc1 (centres undefined),0,0,0,0,0,0
O=C(Nc1nc(-c2ccccc2)cs1)C1CCCCN1S(=O)(=O)c1ccccc1 (centres undefined),0,0,35,0,0,0
Clc1ccc(-n2nnnc2-c2ccccc2)cc1,-,-,0,0,-,-
Cc1cc(=O)oc(C)c1C(=O)Nc1ccc2ncccc2c1,0,125[fluorescence artefact?],0,0,0,0
CCC(C)Nc1nc2c(c(=O)n(C)c(=O)n2C)n1Cc1ccc(F)cc1 (centres undefined),0,0,35.4,0,0,0
CCOCCCNC(=O)c1ccc(CS(=O)(=O)Cc2ccccc2F)o1,0,0,0,0,0,0
Cc1cc(C(=O)OC(C)C(=O)Nc2nc(-c3ccccc3)cs2)c(C)o1 (centres undefined),0,0,37,0,0,0
CCCc1cc(C(=O)Cc2ccc(C(=O)OCC)o2)c(O)cc1O,0,0,31.4,0,0,0
COc1ccc(-c2cc(C(F)F)nc(-n3nc(C)cc3C)n2)cc1,0,0,31.2,0,0,0
O=C(CS(=O)(=O)c1ccccc1)Nc1nc(-c2ccccc2)cs1,0,0,41,0,0,0
NC(=O)c1ccsc1NC(=O)C1CCCN1S(=O)(=O)c1ccc(Cl)cc1 (centres undefined),0,0,36,0,0,0
CCOC(=O)C1CCCN(c2c(NCCN3CCCCC3C)c(=O)c2=O)C1 (centres undefined),0,0,0,0,0,0
N#Cc1nc(-c2ccc(Cl)cc2)oc1NCCc1ccccn1,0,0,0,0,0,0
CCCCN(CC)C(=O)Cc1c(C(=O)O)[nH]c2ccc(Cl)cc12,0,0,32.2,0,0,0
CCOCCCn1c(=N)c(C(=O)NCCN2CCOCC2)cc2c(=O)n3cccc(C)c3nc21,0,0,0,0,0,0
COCCCNCC(=O)Nc1ccc(OC(F)(F)F)cc1,-,-,42,0,-,-
CON(C)c1nc(OCCNC(=O)OCc2ccc(Cl)cc2C)nc(N(C)C)n1,0,0,-,-,0,0
COc1cccc(C(c2c(C)[nH]n(-c3ccccc3)c2=O)c2c(C)[nH]n(-c3ccccc3)c2=O)c1O,0,-,-,-,-,-
COc1cc(C2C(C#N)=C(N)OC3=C2C(=O)CC(C)(C)C3)ccc1OC(=O)N1CCOCC1 (centres undefined),0,0,32.9,0,0,0
CC(C)CCNC(=O)C(c1cccnc1)N(CCc1ccccc1)C(=O)Cn1nnc2ccccc21 (centres undefined),0,0,-,-,0,0
Cc1nn(Cc2ccc(C(=O)Nc3nc4c(C)cccc4s3)o2)c(C)c1Br,0,0,35,32,0,0
Cc1cccc(CN2C(=O)N/C(=C/c3ccc(C)s3)C2=O)c1,0,58,0,0,0,0
CCOC(=O)c1c(NC(=O)CSc2nnc(CNc3ccc(Cl)cc3)o2)sc(C)c1C,0,0,-,-,0,0
SMILES,PLK1 kinase inh,Rev-RRE block,PostGolgi ctrl,PostGolgi yeast,PLK1 PBD inh,EphB4 antag
NC(=O)c1cc(N)ccc1N1CCCC1,0,0,32,0,0,0
O=C(O)c1ccc2noc(-c3ccccc3)c2c1,0,0,0,0,0,0
CCc1ccc(-n2nnnc2SCC(=O)NNC(=O)c2ccco2)cc1,0,0,0,0,0,0
CCCCNC(=O)c1onc(CSc2cccc(C)c2)c1C(=O)O,0,0,0,0,0,0
CN(C)CCCN1C(=O)C(=O)/C(=C(/O)c2ccc3c(c2)OCO3)C1c1ccccn1 (centres undefined),0,0,-,-,0,0
Cc1nc2ccccc2n1C1CC(=O)N(Cc2ccccc2)C1=O (centres undefined),0,0,0,0,0,0
